Several values for one entry are separate records, joined by “and”; a condition that tells them apart may be missing. Identical values can stand only once.
The molecules below were run against Endothelial PAS domain-containing protein 1 (Homo sapiens) (UniProt Q99814) (assay: HIF-1a and HIF-2a reporter inhibitors, SAR follow-up, cell-based, luminescence, MIAPaCa-2, 786-0, panel (AID 652011)). Settings: MIAPaCa-2/PANC HIF reporter, luciferase luminescence, desferoxamine, overnight, HIF2a PANC, run 2; at 99 µM (top of the series).
Chain of Endothelial PAS domain-containing protein 1 (Homo sapiens) (Q99814 whole entry, looked up, the tested form may be a part): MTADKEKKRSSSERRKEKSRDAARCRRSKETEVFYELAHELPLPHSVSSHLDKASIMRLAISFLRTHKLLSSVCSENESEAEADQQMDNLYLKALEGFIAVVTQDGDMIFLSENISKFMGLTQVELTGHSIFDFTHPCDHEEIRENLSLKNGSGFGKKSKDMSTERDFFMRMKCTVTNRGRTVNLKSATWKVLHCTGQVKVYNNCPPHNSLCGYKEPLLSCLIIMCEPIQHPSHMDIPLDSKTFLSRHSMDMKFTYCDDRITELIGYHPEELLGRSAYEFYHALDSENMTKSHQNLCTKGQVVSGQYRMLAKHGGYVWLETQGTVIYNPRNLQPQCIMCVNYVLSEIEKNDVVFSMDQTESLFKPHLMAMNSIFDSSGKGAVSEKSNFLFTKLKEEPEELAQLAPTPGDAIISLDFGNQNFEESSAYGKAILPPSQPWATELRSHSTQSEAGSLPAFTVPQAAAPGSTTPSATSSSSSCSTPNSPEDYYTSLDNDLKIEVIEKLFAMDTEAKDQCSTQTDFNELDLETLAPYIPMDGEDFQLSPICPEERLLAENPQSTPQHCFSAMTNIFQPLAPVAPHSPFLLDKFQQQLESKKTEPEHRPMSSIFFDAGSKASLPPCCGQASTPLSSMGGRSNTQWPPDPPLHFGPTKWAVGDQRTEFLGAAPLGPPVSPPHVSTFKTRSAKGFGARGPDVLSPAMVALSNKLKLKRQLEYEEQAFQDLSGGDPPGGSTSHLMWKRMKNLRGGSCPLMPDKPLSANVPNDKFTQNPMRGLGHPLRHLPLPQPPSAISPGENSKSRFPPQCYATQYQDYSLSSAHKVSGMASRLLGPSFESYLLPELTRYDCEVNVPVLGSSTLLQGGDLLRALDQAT
How it was run: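 Also added: desferoxamine added before compound. Dosing: compounds from 10 mM and 0.3125 mM stocks, 1% DMSO final. Timing: overnight seeding and compound exposure, 37 °C, 5% CO2, 10-min detection. Detection: luciferase luminescence with One-Glo reagent.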

| Compound | inhibition |
| --- | --- |
| CCC(C)NC(=O)CCc1nc(-c2ccc(C(C)C)cc2)no1 (stereo not given) | 38.4% |
| CNC(=O)CCc1nc(-c2ccc(Cl)cc2)no1 | -17.8% |
| CC(C)(C)c1ccc(-c2noc(CCC(N)=O)n2)cc1 | 124% and 92.8% |
| CC(C)CNC(=O)CCc1nc(-c2ccc(C(C)(C)C)cc2)no1 | 65.5% |
| CCOc1ccc(-c2noc(CCC(=O)NC)n2)cc1 | 112% |
| CCCCc1ccc(-c2noc(CCC(=O)NC(C)CC)n2)cc1 (stereo not given) | 37.9% |
| CC(C)(C)c1ccc(-c2noc(CCC(=O)Nc3cccc([N+](=O)[O-])c3)n2)cc1 | 86.3% |
| CNC(=O)CCc1nc(-c2ccc(F)cc2)no1 | 8.8% |
| COc1cccc(NC(=O)CCc2nc(-c3ccc(C(C)(C)C)cc3)no2)c1 | 131% |
| CCNC(=O)CCc1nc(-c2ccc(OCC)cc2)no1 | -15.1% |
| CNC(=O)CCc1nc(-c2ccc(C(C)(C)C)cc2)no1 | 47.3% |
| CCc1ccc(-c2noc(CCC(=O)NC(C)(C)C)n2)cc1 | -22.9% |
| CCNC(=O)CCc1nc(-c2ccccc2)no1 | 13% |
| CCCCc1ccc(-c2noc(CCC(=O)NCC)n2)cc1 | 9.61% |
| CNC(=O)CCc1nc(-c2ccc(C)cc2)no1 | 76.6% |
| CCC(C)NC(=O)CCc1nc(-c2ccccc2)no1 (stereo not given) | -3.82% |
| CCC(C)NC(=O)CCc1nc(-c2ccc(C(C)(C)C)cc2)no1 (stereo not given) | 52.2% |
| COc1ccccc1NC(=O)CCc1nc(-c2ccc(C(C)(C)C)cc2)no1 | 123% |
| CCNC(=O)CCc1nc(-c2ccccc2Cl)no1 | 13.5% |
| CCNC(=O)CCc1nc(-c2cccc(OC)c2)no1 | -12.7% |
| COC(=O)CCc1nc(-c2ccc(C(C)(C)C)cc2)no1 | 128% |
| CCCCc1ccc(-c2noc(CCC(=O)NC)n2)cc1 | -4.31% |
| CC(C)(C)c1ccc(-c2noc(CCC(=O)O)n2)cc1 | 124% |
| CC(C)(C)NC(=O)CCc1nc(-c2ccccc2)no1 | -18.9% |
| CC(C)(C)c1ccc(-c2noc(CCC(=O)NC3CC3)n2)cc1 | 50% |
| C=CCNC(=O)CCc1nc(-c2ccc(C(C)(C)C)cc2)no1 | 82% |
| CC(C)c1ccc(-c2noc(CCC(=O)NC3CC3)n2)cc1 | 26.7% |
| CCNC(=O)CCc1nc(-c2ccccc2C)no1 | -1.15% |
| CCN(CC)C(=O)CCc1nc(-c2ccc(C(C)(C)C)cc2)no1 | 76.8% and 78.5% |
| CCNC(=O)CCc1nc(-c2c(Cl)cccc2Cl)no1 | 31.9% |
